According to ChEMBL document CHEMBL1250521, “Design, synthesis, and preliminary biological evaluation of new isoform-selective f-current blockers” (J Med Chem, 2010):

Tests used:
[1] = molecular target: T1, Potassium/sodium hyperpolarization-activated cyclic nucleotide-gated channel 2 (Mus musculus, UniProt O88703); assay: Blockade of mouse HCN2 expressed in HEK293 cells at -120 f-current amplitude by patch-clamp electrophysiological assay; assay type: cell-based
T1 sequence (O88703 whole entry): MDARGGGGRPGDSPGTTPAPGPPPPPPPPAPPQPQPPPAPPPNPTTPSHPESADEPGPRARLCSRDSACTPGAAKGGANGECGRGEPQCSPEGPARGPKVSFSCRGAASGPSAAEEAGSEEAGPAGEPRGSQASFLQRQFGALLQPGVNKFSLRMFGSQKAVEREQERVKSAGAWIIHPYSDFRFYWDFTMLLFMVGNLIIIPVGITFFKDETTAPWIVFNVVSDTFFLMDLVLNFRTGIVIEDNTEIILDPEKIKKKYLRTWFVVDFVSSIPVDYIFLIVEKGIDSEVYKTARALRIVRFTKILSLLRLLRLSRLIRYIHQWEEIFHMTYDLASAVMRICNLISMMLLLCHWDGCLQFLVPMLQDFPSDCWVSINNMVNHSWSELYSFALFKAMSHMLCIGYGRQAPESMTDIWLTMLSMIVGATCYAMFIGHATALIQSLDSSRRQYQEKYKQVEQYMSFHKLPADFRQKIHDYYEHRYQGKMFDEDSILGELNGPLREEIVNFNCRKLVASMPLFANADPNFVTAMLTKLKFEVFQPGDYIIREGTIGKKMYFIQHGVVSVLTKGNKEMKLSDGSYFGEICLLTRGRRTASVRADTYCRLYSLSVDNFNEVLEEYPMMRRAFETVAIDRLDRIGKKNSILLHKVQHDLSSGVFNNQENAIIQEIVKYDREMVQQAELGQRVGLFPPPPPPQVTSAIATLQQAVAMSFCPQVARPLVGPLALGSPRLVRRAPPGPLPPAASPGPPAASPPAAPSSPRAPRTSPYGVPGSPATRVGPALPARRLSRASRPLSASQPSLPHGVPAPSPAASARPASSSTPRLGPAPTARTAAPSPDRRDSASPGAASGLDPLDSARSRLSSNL
Summary of the method: (§1)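 HEK293 cells stably transfected with mouse HCN1, mouse HCN2 or human HCN4. Patch-clamp recordings of hyperpolarization-activated f-current at varied concentrations to derive EC50.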

[2] = molecular target: Potassium/sodium hyperpolarization-activated cyclic nucleotide-gated channel 1 (Mus musculus, UniProt O88704); assay: Blockade of mouse HCN1 expressed in HEK293 cells at -120 f-current amplitude by patch-clamp electrophysiological assay; assay type: cell-based; summary of the method: as §1
Chain of Potassium/sodium hyperpolarization-activated cyclic nucleotide-gated channel 1 (O88704 whole entry): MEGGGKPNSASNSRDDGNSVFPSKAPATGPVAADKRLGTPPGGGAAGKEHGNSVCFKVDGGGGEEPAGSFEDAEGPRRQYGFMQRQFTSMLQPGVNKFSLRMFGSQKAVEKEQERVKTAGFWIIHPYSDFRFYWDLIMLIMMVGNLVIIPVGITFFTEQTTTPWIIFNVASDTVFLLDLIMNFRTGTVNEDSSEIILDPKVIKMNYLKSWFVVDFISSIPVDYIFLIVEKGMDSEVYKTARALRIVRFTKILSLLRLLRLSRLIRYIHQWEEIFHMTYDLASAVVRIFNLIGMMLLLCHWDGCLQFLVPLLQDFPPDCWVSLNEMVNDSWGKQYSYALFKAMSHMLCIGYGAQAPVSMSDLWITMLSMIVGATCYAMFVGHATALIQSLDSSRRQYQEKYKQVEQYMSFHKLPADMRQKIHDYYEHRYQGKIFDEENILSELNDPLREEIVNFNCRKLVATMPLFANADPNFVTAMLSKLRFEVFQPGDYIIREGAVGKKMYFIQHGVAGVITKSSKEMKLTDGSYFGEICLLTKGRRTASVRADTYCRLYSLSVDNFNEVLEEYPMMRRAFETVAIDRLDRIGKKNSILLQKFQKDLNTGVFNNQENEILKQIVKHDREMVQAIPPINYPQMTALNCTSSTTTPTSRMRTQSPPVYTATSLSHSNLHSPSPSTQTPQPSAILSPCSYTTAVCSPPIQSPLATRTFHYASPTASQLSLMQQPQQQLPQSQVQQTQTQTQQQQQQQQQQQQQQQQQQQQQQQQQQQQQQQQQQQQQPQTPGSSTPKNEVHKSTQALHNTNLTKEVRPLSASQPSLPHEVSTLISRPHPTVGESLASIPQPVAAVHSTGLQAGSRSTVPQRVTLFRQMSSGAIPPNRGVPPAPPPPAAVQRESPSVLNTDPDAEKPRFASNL

[3] = molecular target: Potassium/sodium hyperpolarization-activated cyclic nucleotide-gated channel 1 (Mus musculus) (UniProt O88704); assay: Blockade of mouse HCN1 expressed in HEK293 cells at 5 uM at -120 f-current amplitude by patch-clamp electrophysiological assay relative to control; assay type: cell-based
Chain of Potassium/sodium hyperpolarization-activated cyclic nucleotide-gated channel 1 (Mus musculus) (O88704 whole entry): as above
Summary of the method: (§2)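 Single-concentration patch-clamp screen at 5 μM on HEK293 cells stably expressing mouse HCN1 or human HCN4. f-current block normalized to control; mean ± SEM of three to five experiments.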

[4] = molecular target: T2, Potassium/sodium hyperpolarization-activated cyclic nucleotide-gated channel 4 (Homo sapiens) (UniProt Q9Y3Q4); assay: Blockade of human HCN4 expressed in HEK293 cells at 5 uM at -120 f-current amplitude by patch-clamp electrophysiological assay relative to control; assay type: cell-based; summary of the method: as §2
T2 sequence (whole entry): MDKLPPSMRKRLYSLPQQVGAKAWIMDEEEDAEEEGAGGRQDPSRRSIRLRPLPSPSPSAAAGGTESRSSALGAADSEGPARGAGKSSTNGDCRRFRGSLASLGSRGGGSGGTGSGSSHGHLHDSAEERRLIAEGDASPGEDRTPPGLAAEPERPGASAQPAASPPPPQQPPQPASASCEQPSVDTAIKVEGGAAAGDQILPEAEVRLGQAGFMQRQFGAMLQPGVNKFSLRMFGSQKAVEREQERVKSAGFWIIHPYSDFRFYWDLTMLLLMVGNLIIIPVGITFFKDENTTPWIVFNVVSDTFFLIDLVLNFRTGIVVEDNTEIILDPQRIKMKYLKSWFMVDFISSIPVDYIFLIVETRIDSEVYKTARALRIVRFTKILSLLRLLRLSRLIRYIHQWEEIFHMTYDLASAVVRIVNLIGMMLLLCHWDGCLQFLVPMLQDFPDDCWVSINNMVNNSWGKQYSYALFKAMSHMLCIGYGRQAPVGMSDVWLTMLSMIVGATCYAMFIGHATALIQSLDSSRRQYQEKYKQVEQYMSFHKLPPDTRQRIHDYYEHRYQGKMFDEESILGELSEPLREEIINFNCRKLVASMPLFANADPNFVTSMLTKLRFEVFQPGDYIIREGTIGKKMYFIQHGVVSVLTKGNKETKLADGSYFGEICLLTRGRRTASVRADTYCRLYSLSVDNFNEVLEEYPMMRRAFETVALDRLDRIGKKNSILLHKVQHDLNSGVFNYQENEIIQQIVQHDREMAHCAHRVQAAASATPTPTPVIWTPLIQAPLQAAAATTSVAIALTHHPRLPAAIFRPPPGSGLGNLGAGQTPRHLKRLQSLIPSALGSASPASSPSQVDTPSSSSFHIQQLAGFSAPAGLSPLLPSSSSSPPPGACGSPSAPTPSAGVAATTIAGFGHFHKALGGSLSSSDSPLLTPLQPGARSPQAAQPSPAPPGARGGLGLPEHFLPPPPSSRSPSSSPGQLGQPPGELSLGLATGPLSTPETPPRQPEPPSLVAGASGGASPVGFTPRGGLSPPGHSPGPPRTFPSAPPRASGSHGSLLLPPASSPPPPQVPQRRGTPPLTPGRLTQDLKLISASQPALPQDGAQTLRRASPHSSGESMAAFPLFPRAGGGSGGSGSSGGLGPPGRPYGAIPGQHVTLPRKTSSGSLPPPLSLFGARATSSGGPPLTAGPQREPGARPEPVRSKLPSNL

[5] = molecular target: T3, Potassium/sodium hyperpolarization-activated cyclic nucleotide-gated channel 4 (Homo sapiens, UniProt Q9Y3Q4); assay: Blockade of human HCN4 expressed in HEK293 cells at -120 f-current amplitude by patch-clamp electrophysiological assay; assay type: cell-based; summary of the method: as §1
T3 sequence (Q9Y3Q4 whole entry): T2 sequence (whole entry)

[6] = Blockade of HCN in guinea pig spontaneously beating atria assessed as reduction of heart rate measured for 15 mins; assay type: tissue-based, Cavia porcellus
Summary of the method: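 Isolated spontaneously beating guinea pig atria; cumulative concentrations 10-9-10-4 M applied, decrease in atrial rate recorded. EC50 obtained by fitting the concentration-effect curve to the Hill equation; mean ± SEM of three to four experiments.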

[7] = Selectivity ratio of EC50 for mouse HCN1 to EC50 for human HCN4
Summary of the method: (§3)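 Selectivity expressed as the ratio of EC50 values from patch-clamp on stably transfected HEK293 cells expressing mouse HCN1, mouse HCN2 or human HCN4.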

Mus musculus [8] = species on record: Mus musculus; assay: Selectivity ratio of EC50 for mouse HCN1 to EC50 for mouse HCN2; summary of the method: as §3
[9] = Selectivity ratio of EC50 for mouse HCN2 to EC50 for human HCN4; summary of the method: as §3
Mus musculus [10] = species on record: Mus musculus; assay: Selectivity ratio of EC50 for mouse HCN2 to EC50 for mouse HCN1; summary of the method: as §3

EC50 [1] | EC50 [2] | residual activity [3] | residual activity [4] | EC50 [5] | Selectivity ratio [7] | Selectivity ratio (Mus musculus [8]) | Selectivity ratio [9] | Selectivity ratio (Mus musculus [10]) | Structure (SMILES) | EC50 [6]
5.45 µM | 16.8 µM | – | – | 8.57 µM | – | – | – | – | COc1ccc(CCN(C)CCCN2CCc3cc(OC)c(OC)cc3CC2=O)cc1OC [ZATEBRADINE] | 13.4 µM
18.3 µM | 0.6 µM | 27% | 93% | 104 µM | 170 | 30 | – | – | COc1ccc([C@@H](C)CN(C/C=C\CN2C=Cc3cc(OC)c(OC)cc3CC2=O)C/C=C\CN2C=Cc3cc(OC)c(OC)cc3CC2=O)cc1OC | 113 µM
– | – | 85% | 71% | – | – | – | – | – | COc1ccc([C@H](C)CN(C)C/C=C/CN2C=Cc3cc(OC)c(OC)cc3CC2=O)cc1OC | –
24.6 µM | 5.6 µM | 53% | 59% | 7.14 µM | – | – | – | – | COc1ccc(CCN(C)C/C=C\CN2C=Cc3cc(OC)c(OC)cc3CC2=O)cc1OC | 15.8 µM
147 µM | 107 µM | 82% | 75% | 70.7 µM | – | – | – | – | COc1ccc(CCN(C/C=C\CN2C=Cc3cc(OC)c(OC)cc3CC2=O)C/C=C\CN2C=Cc3cc(OC)c(OC)cc3CC2=O)cc1OC | –
– | – | 85% | 72% | – | – | – | – | – | COc1ccc([C@@H](C)CN(C)C/C=C/CN2C=Cc3cc(OC)c(OC)cc3CC2=O)cc1OC | –

The next lines start with the compound.

Structure (SMILES) | EC50 [1] | EC50 [2] | residual activity [3] | residual activity [4] | EC50 [5] | Selectivity ratio [7] | Selectivity ratio (Mus musculus [8]) | Selectivity ratio [9] | Selectivity ratio (Mus musculus [10]) | EC50 [6]
COc1ccc([C@H](C)CN(C)C/C=C\CN2C=Cc3cc(OC)c(OC)cc3CC2=O)cc1OC | 25.5 µM | 31.3 µM | 76% | 91% | 31.6 µM | – | – | – | – | –
COc1ccc([C@H](C)CN(C/C=C\CN2C=Cc3cc(OC)c(OC)cc3CC2=O)C/C=C\CN2C=Cc3cc(OC)c(OC)cc3CC2=O)cc1OC | 50.1 µM | 17.9 µM | 76% | 92% | 136 µM | – | – | – | – | –
COc1cc2c(cc1OC)CC(=O)N(CCCN(C)C[C@H]1Cc3cc(OC)c(OC)cc31)CC2 [IVABRADINE] | 4.52 µM | 4.5 µM | 47% | 49% | 4.28 µM | – | – | – | – | –
COc1ccc([C@@H](C)CN(C)C/C=C\CN2C=Cc3cc(OC)c(OC)cc3CC2=O)cc1OC | 2.3 µM | 9.41 µM | 63% | 83% | 24.9 µM | – | – | 10 | 4 | 7.1 µM
COc1ccc([C@@H](C)CN(C/C=C/CN2C=Cc3cc(OC)c(OC)cc3CC2=O)C/C=C/CN2C=Cc3cc(OC)c(OC)cc3CC2=O)cc1OC | – | – | 60% | 73% | – | – | – | – | – | –
COc1ccc(CCN(C)C/C=C/CN2C=Cc3cc(OC)c(OC)cc3CC2=O)cc1OC | 17.2 µM | 2.31 µM | 35% | 53% | 7.23 µM | – | – | – | – | 11.3 µM
COc1ccc([C@H](C)CN(C/C=C/CN2C=Cc3cc(OC)c(OC)cc3CC2=O)C/C=C/CN2C=Cc3cc(OC)c(OC)cc3CC2=O)cc1OC | – | – | 93% | 83% | – | – | – | – | – | –
